# Measurements: ChEMBL document CHEMBL1151985, “Cytotoxic and antiplasmodial xanthones from Pentadesma butyracea” (J Nat Prod, 2009)
# Activity calls are given as the source filed them. No cut-off for these calls is given here.
# Experiments:
# MCF7 = experiment: Cytotoxicity against human MCF7 cells assessed as [3H]hypoxanthin incorporation after 24 to 72 hrs; format: functional, cell-based
# How it was run: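 MCF-7 cells kept as for the parasite culture but with 5% fetal calf serum in place of 5% human serum. Seeded at 2 × 10^4 cells/well, then exposed to compound. Growth read by [3H]-hypoxanthine incorporation after 24 and 72 h incubation, run as for the P. falciparum assay: plates frozen and thawed, harvested on glass fibre filters, beta-counted. IC50 from linear least-squares regression. Doxorubicin as positive control.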
# Plasmodium falciparum = experiment: Antiplasmodial activity […] against chloroquine-resistant Plasmodium falciparum FcB1 by [3H]hypoxanthine uptake; format: functional, organism-based; conditions: FcB1/Columbia
# How it was run: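 P. falciparum cultured continuously and synchronized by 5% D-sorbitol lysis. Parasites incubated with compound for 48 h, with [3H]-hypoxanthine added 24 h before freezing. Plates freeze-thawed, harvested onto glass fibre filters, and incorporation read by beta counting. IC50 from linear least-squares regression; chloroquine as positive control.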
# [1] = Ratio IC50 for human MCF7 cells to IC50 for chloroquine-resistant Plasmodium falciparum FcB1; format: functional
Structure (SMILES),Activity (MCF7),IC50 (Plasmodium falciparum) [µg/mL],Ratio IC50 [1],IC50 (MCF7) [µg/mL]
CC(C)=CCc1c(O)cc2oc3c(CC=C(C)C)c(O)c4c(c3c(=O)c2c1O)CC(O)C(C)(C)O4 (centres undefined),Active,,,
COc1c(O)cc2oc3cc(O)c(C/C=C(\C)CCC=C(C)C)c(O)c3c(=O)c2c1CC=C(C)C [BUTYRAXANTHONE A],,3,1.17,3.5
CC(C)=CCc1c(O)c(O)c(CC=C(C)C)c2c(=O)c3c(O)c4c(cc3oc12)OC(C)(C)C=C4 [BUTYRAXANTHONE B],,2.7,1.22,3.3
COc1c(O)cc2oc3cc(O)cc(O)c3c(=O)c2c1CC=C(C)CCCC(C)(C)O [BUTYRAXANTHONE D],,10,<0.13,1.3
CCN(CC)CCCC(C)Nc1ccnc2cc(Cl)ccc12 (centres undefined) [CHLOROQUINE],,,,> 100
CC(C)=CCc1c(O)cc2oc3c(CC=C(C)C)c(O)c(O)c(CC=C(C)C)c3c(=O)c2c1O [GARCINONE E],,2.8,0.54,1.5
CC(C)=CCc1c(O)c(CC=C(C)C)c2oc3c(O)ccc(O)c3c(=O)c2c1O [GARTANIN],,3.1,0.39,1.2
COc1c(O)cc2oc3cc4c(c(O)c3c(=O)c2c1CC=C(C)C)C=CC(C)(C)O4 [MANGOSTANIN],,> 1.9,<2.05,3.9
COc1c(O)cc2oc3cc(O)c(CC=C(C)C)c(O)c3c(=O)c2c1CC=C(C)C [MANGOSTIN],,2.9,1.21,3.5
COc1c(O)cc2oc3cc(O)cc(O)c3c(=O)c2c1C/C=C(\C)CCC=C(C)C [RUBRAXANTHONE],,3.4,0.76,2.6
CC(C)=CCc1c(O)cc2oc3c(CC=C(C)C)c(O)c4c(c3c(=O)c2c1O)C=CC(C)(C)O4 [TOVOPHYLLINE A],,2.8,0.93,2.6
